≈ marks a conversion by molar mass, not a printed value.
Assays:
Assay type in all cases: functional
Candida albicans [1] = test: Ratio of voriconazole MIC80 to compound MIC80 for Candida albicans ATCC Y0109
Cryptococcus neoformans = test: Antifungal activity against Cryptococcus neoformans ATCC BLS108 after 72 hrs by micro-broth dilution method; settings: ATCC BLS108, 72 h
Summary of the method: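 Quality-control ATCC strain included in each assay. Microbroth dilution per NCCLS M27-A2. DMSO-dissolved compounds were serially diluted in growth medium, inoculated and held at 35 °C, with MIC read at 72 h. MIC80 is the first well showing about 80% growth reduction versus the drug-free well. Tests were done in triplicate and the mean reported.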

Aspergillus fumigatus = test: Antifungal activity against Aspergillus fumigatus clinical isolate by micro-broth dilution method
Summary of the method: (§1)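 Clinical isolate. MIC by broth microdilution following the NCCLS M27-A2 reference method for yeasts. Compounds were dissolved in DMSO, serially diluted in growth medium, inoculated and incubated at 35 °C. MIC80 is the first well with about 80% less growth than the drug-free well. Each test was run three times and the mean of replicates reported.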

Candida albicans [2] = test: Antifungal activity against Candida albicans ATCC Y0109 after 24 hrs by micro-broth dilution method; settings: ATCC Y0109, 24 h
Summary of the method: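 ATCC quality-control strain, tested in every assay. NCCLS M27-A2 broth microdilution. Compounds were dissolved in DMSO, serially diluted in growth medium, inoculated and incubated at 35 °C, with growth read at 24 h. MIC80 is the first well with about 80% growth reduction relative to the drug-free control. Each test was run three times and the mean of replicates taken.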

Candida parapsilosis = test: Antifungal activity against Candida parapsilosis clinical isolate by micro-broth dilution method; settings: Lodderomyces parapsilosis; summary of the method: as §1
Candida tropicalis = test: Antifungal activity against Candida tropicalis clinical isolate by micro-broth dilution method; summary of the method: as §1
Nannizzia gypsea = test: Antifungal activity against Microsporum gypseum clinical isolate by micro-broth dilution method; summary of the method: as §1
[3] = Antifungal activity against Fonsecaea compacta clinical isolate by micro-broth dilution method; summary of the method: as §1
Trichophyton rubrum = test: Antifungal activity against Trichophyton rubrum clinical isolate by micro-broth dilution method; summary of the method: as §1

Structure (SMILES)	Ratio (Candida albicans [1])	MIC80 (Cryptococcus neoformans) [µg/mL]	MIC80 (Aspergillus fumigatus) [µg/mL]	MIC80 (Candida albicans [2]) [µg/mL]	MIC80 (Candida parapsilosis) [µg/mL]	MIC80 (Candida tropicalis) [µg/mL]	MIC80 (Nannizzia gypsea) [µg/mL]	MIC80 [3] [µg/mL]	MIC80 (Trichophyton rubrum) [µg/mL]
O=C(/C=C/c1ccccc1)Nc1ccc(N2CCN(CC(O)(Cn3cncn3)c3ccc(F)cc3F)CC2)c(C(F)(F)F)c1 (centres undefined)	16	0.25 (≈ 0.408 µM)	4 (≈ 6.53 µM)	0.00097 (≈ 0.00158 µM)	–	–	–	–	–
O=C(Nc1ccc(N2CCN(CC(O)(Cn3cncn3)c3ccc(F)cc3F)CC2)c(C(F)(F)F)c1)c1ccc(F)cc1 (centres undefined)	–	16 (≈ 26.5 µM)	4 (≈ 6.62 µM)	4 (≈ 6.62 µM)	0.25 (≈ 0.414 µM)	1 (≈ 1.65 µM)	1 (≈ 1.65 µM)	4 (≈ 6.62 µM)	4 (≈ 6.62 µM)
CC(C)(C)c1ccc(C(=O)Nc2ccc(N3CCN(CC(O)(Cn4cncn4)c4ccc(F)cc4F)CC3)c(C(F)(F)F)c2)cc1 (centres undefined)	–	0.25 (≈ 0.389 µM)	> 64	4 (≈ 6.22 µM)	0.25 (≈ 0.389 µM)	1 (≈ 1.56 µM)	4 (≈ 6.22 µM)	4 (≈ 6.22 µM)	4 (≈ 6.22 µM)
CCCCCC(=O)Nc1ccc(N2CCN(CC(O)(Cn3cncn3)c3ccc(F)cc3F)CC2)c(C(F)(F)F)c1 (centres undefined)	–	1 (≈ 1.72 µM)	64 (≈ 110 µM)	1 (≈ 1.72 µM)	1 (≈ 1.72 µM)	4 (≈ 6.89 µM)	4 (≈ 6.89 µM)	16 (≈ 27.6 µM)	4 (≈ 6.89 µM)
COc1ccc(C(=O)Nc2ccc(N3CCN(CC(O)(Cn4cncn4)c4ccc(F)cc4F)CC3)c(C(F)(F)F)c2)cc1 (centres undefined)	–	1 (≈ 1.62 µM)	4 (≈ 6.49 µM)	1 (≈ 1.62 µM)	1 (≈ 1.62 µM)	1 (≈ 1.62 µM)	1 (≈ 1.62 µM)	16 (≈ 25.9 µM)	1 (≈ 1.62 µM)
OC(Cn1cncn1)(Cn1cncn1)c1ccc(F)cc1F [FLUCONAZOLE]	–	1 (≈ 3.27 µM)	64 (≈ 209 µM)	4 (≈ 13.1 µM)	1 (≈ 3.27 µM)	1 (≈ 3.27 µM)	0.25 (≈ 0.816 µM)	16 (≈ 52.2 µM)	0.25 (≈ 0.816 µM)
CCCCC(=O)Nc1ccc(N2CCN(CC(O)(Cn3cncn3)c3ccc(F)cc3F)CC2)c(C(F)(F)F)c1 (centres undefined)	–	4 (≈ 7.06 µM)	> 64	1 (≈ 1.76 µM)	0.25 (≈ 0.441 µM)	1 (≈ 1.76 µM)	4 (≈ 7.06 µM)	4 (≈ 7.06 µM)	4 (≈ 7.06 µM)
O=C(Nc1ccc(N2CCN(CC(O)(Cn3cncn3)c3ccc(F)cc3F)CC2)c(C(F)(F)F)c1)c1ccccc1 (centres undefined)	–	0.25 (≈ 0.426 µM)	4 (≈ 6.82 µM)	1 (≈ 1.7 µM)	0.25 (≈ 0.426 µM)	1 (≈ 1.7 µM)	1 (≈ 1.7 µM)	4 (≈ 6.82 µM)	1 (≈ 1.7 µM)
O=C(Nc1ccc(N2CCN(CC(O)(Cn3cncn3)c3ccc(F)cc3F)CC2)c(C(F)(F)F)c1)c1ccc(OC(F)(F)F)cc1 (centres undefined)	–	16 (≈ 23.9 µM)	64 (≈ 95.4 µM)	16 (≈ 23.9 µM)	4 (≈ 5.97 µM)	4 (≈ 5.97 µM)	4 (≈ 5.97 µM)	16 (≈ 23.9 µM)	16 (≈ 23.9 µM)
CCCCCCCC(=O)Nc1ccc(N2CCN(CC(O)(Cn3cncn3)c3ccc(F)cc3F)CC2)c(C(F)(F)F)c1 (centres undefined)	–	16 (≈ 26.3 µM)	> 64	0.25 (≈ 0.411 µM)	4 (≈ 6.57 µM)	16 (≈ 26.3 µM)	0.25 (≈ 0.411 µM)	4 (≈ 6.57 µM)	4 (≈ 6.57 µM)
Cc1ccc(C(=O)Nc2ccc(N3CCN(CC(O)(Cn4cncn4)c4ccc(F)cc4F)CC3)c(C(F)(F)F)c2)cc1 (centres undefined)	–	1 (≈ 1.67 µM)	64 (≈ 107 µM)	1 (≈ 1.67 µM)	0.25 (≈ 0.416 µM)	1 (≈ 1.67 µM)	1 (≈ 1.67 µM)	16 (≈ 26.6 µM)	4 (≈ 6.66 µM)
